Bioassay records from PubChem.
Compounds with a hit are over-represented: about 3.8% of the library has one in this group of screens.
hERG protect: compounds protecting human hERG from proarrhythmic drug block. Q12809. CHO-hERG, FluxOR thallium flux, dofetilide IC70 present. activation (rescue from dofetilide block), less the hit threshold, % at 10 µM. actives 0.51% (n = 310,000);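 active = activation above the mean of controls blocked by dofetilide plus 5 SD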;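 also: thallium influx through hERG after potassium depolarization seen as dye fluorescence rise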
KCNQ1 inh: blocks the human KCNQ1 potassium channel; B-score at 10 µM; AID 2642; P51787; actives 1.3% (n = 310,000); CHO-K1 KCNQ1, FluxOR thallium flux fluorescence; stronger effect = higher value;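 active = compounds whose thallium flux B-score, printed positive for inhibition, exceeds three library SD while starting fluorescence stays within three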;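 also: channel opened by potassium depolarization with thallium stimulus after 20 min compound exposure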
Kir21 inh: inhibitors of mouse Kir2.1 inward-rectifier potassium channel; HEK293-Kir2.1, FluxOR thallium flux fluorescence; stronger effect = lower value; actives 0.85% (n = 310,000); B-score at 10 µM; P35561;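 active = fluorescence ratio B-score at or below minus 3 SD of library scores, with starting-brightness B-score within 2 SD, cut at about -4.2 in these data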;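 also: channel flux triggered by added potassium and thallium sulfate stimulus; B-score of peak minus minimum fluorescence over baseline after thallium stimulus; more negative B-score means stronger Kir2.1 block with less thallium influx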
Target sequence (P35561 whole entry, looked up): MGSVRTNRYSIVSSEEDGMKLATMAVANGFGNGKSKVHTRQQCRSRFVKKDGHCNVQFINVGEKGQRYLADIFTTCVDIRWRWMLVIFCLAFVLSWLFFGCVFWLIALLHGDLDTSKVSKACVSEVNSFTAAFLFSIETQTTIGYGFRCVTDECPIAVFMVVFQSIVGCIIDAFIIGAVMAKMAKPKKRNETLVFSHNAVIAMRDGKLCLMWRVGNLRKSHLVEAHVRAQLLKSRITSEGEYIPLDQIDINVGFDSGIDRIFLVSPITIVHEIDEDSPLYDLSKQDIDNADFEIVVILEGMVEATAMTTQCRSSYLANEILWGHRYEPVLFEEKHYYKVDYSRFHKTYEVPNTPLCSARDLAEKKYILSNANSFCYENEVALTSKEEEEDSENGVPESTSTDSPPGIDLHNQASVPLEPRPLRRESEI
KCNQ1 pot: potentiates or activates the human KCNQ1 potassium channel | P51787 | CHO-K1 KCNQ1, thallium flux FluxOR fluorescence; stronger effect = higher value | B-score at 10 µM | actives 0.35% (n = 310,000) | AID 2648;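 active = fluorescence ratio B-score, a plate-corrected score, at least three library SD, with initial intensity B-score within 5 SD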
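Assay system: CHO-K1 cells stably expressing KCNQ1; Medium: assay buffer with matched DMSO; Also added: K+/Tl+ depolarizing stimulus; Dosing: single dose; Timing: dye 90 min, compound 20 min, room temperature; Measured by: kinetic FluxOR thallium fluorescence, 10-s 1-Hz baseline, 110-s post-stimulus read; Read-out: peak-minus-minimum fluorescence over initial fluorescence, negative-control normalized, B-scored.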
KCNK3 inh: human KCNK3 channel inhibition, primary screen; O14649; CHO-KCNK3 thallium flux, FluxOR fluorescence; stronger effect = lower value; B-score at 10 µM; actives 0.84% (n = 340,000); AID 602410;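 active = B-score under library mean minus 4 SD, starting fluorescence ratio at most library mean plus 5 SD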;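 also: more negative B-score means stronger inhibition of thallium flux through KCNK3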
KCNK9 inh: blocks the human KCNK9 two-pore domain potassium channel. B-score at 10 µM. Q9NPC2. actives 1.2% (n = 310,000). HEK293 KCNK9, FluxOR thallium flux fluorescence; stronger effect = lower value. AID 488922;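 active = ratio B-score over 3 SD below the library mean, with starting fluorescence within 5 SD of its mean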;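 also: negative B-score means less thallium flux so channel inhibition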
Each line names hits and unclear results; the compound was inactive in the other large screens.

O=S(=O)(NCCc1cn2ccccc2n1)c1ccc(-c2ccccc2)cc1	Kir21 inh -4.24
Fc1ccc(CN2C3=NCCN3c3ccccc32)cc1	none
CN(C)C(=O)C(CCN1CCC(O)(c2ccc(Cl)cc2)CC1)(c1ccccc1)c1ccccc1	Kir21 inh -4.9
Brc1ccc(OCc2ccccc2)c(CNCc2ccncc2)c1	Kir21 inh -5.3
CC1CCc2sc(-c3n[nH]c(=S)o3)cc2C1 (stereo not given)	hERG protect 7.4
CNc1ccccc1C(C)(C)c1cc(-c2ccc(F)cc2)no1	none
Cc1ccc(OCC(=O)NNC(=S)NC(=O)C(C)(C)C)c(Br)c1	KCNQ1 pot 9
N=c1c2c(-c3ccccc3)c(-c3ccccc3)n(Cc3ccco3)c2ncn1CCO	Kir21 inh -9.9
Cc1ccc(-n2c(SC3CCOC3=O)nc3ccccc3c2=O)cc1 (stereo not given)	none (no result: KCNK3 inh)
COc1ccc(C2CC(c3ccc([N+](=O)[O-])cc3)=NN2C(=O)c2ccccc2)cc1OC (stereo not given)	KCNK9 inh -7
CCN(CC)CCNCC(O)(c1ccc(Cl)cc1)c1ccc(Cl)cc1	Kir21 inh -5.6
CSc1ccc(C(=O)C2CCCN(Cc3ccc(N4CCNC4=O)cc3)C2)cc1 (stereo not given)	none
CCn1nc(C)c(/C=N/NC(=S)Nc2ccc(Cl)cc2Cl)c1C	hERG protect 4.8
Cc1ccc(-c2nc3ncccc3o2)cc1NC(=O)c1cc2ccccc2o1	none
O=C(CCc1ccccc1)N=C1SC2CS(=O)(=O)CC2N1Cc1ccc(F)cc1 (stereo not given)	none
CN(C)CCCN(C(=O)CCOc1ccccc1)c1nc2c(F)cccc2s1	KCNQ1 pot 18
Cc1cccc(C)c1Nc1nnc(SCc2cc([N+](=O)[O-])cc3c2OCOC3)s1	KCNK9 inh -6.71
CC(C)(C)C(=O)N(Cc1ccc(Cl)cc1)Cc1cccnc1	none
O=C(COc1cccc(C(F)(F)F)c1)N1CCN(c2ccc(O)cc2)CC1	none
CC(C)(C)c1ccc(OCC(O)CN2CCc3ccccc3C2)cc1 (stereo not given)	none
COc1ccc(NC(=O)CN(C)S(=O)(=O)c2ccc3c(c2)CCC(=O)N3)c(OC)c1	none
CCOC(=O)CN1C(c2ccc(O)cc2)Nc2ccc(Br)cc2C1c1ccccc1 (stereo not given)	KCNK9 inh -7.5
COc1ccc(C)cc1NC(=O)CNC(C)C(=O)Nc1ccc(C(C)=O)cc1 (stereo not given)	none
Oc1c(Cl)cc(Cl)cc1Sc1cc(Cl)cc(Cl)c1O	hERG protect 43.0, KCNQ1 pot 105 (no result: KCNK3 inh)
CNc1ccccc1C(=O)OC(C)C(=O)Nc1ccc(Cl)cn1 (stereo not given)	KCNQ1 pot 12
Cc1ccc(S(=O)(=O)NCc2ccco2)cc1C	none
Cc1ccccc1NC1=C/C(=N\S(=O)(=O)c2ccc(C(=O)O)cc2)c2ccccc2C1=O	hERG protect 6.1
N=c1c2c(-c3ccccc3)c(-c3ccccc3)n(Cc3ccco3)c2ncn1CCN1CCOCC1	Kir21 inh -5.3
CCN(CC)S(=O)(=O)c1cccc(C(=O)/C=C2/N(C)c3ccccc3C2(C)C)c1	KCNK9 inh -7.7
CCOc1ccc(CC(=O)N/N=C(\C)c2cccnc2)cc1OCC	none
Cc1cccc(NC(=O)CSCC(=O)Nc2ccccc2C(=O)NC2CC2)c1	none
CC1CCN(C(=O)c2ccc(S(=O)(=O)NCc3ccco3)cc2)CC1	none
CCNC(=S)Nc1scc(-c2ccccc2)c1C(=O)OCC	hERG protect 6.0, KCNQ1 pot 23
OC[C@H]1O[C@H](OC[C@H]2O[C@H](OC[C@H]3O[C@H](O[C@]4(CO)O[C@H](CO)[C@@H](O)[C@@H]4O)[C@H](O)[C@@H](O)[C@@H]3O)[C@H](O)[C@@H](O)[C@H]2O)[C@H](O)[C@@H](O)[C@H]1O	KCNQ1 pot 32
CN1CCN(S(=O)(=O)c2cccc(C(=O)Nc3nc(-c4ccccc4)cs3)c2)CC1	none
Cc1ccc(S[C@@H](CCN2CC[C@H](C(C)(C)C)CCC2=O)c2ccccc2)cc1	KCNQ1 inh 7
CCOC(=O)C(Cc1ccccc1)(Cc1ccccc1)C(C)=O	none
COCC1CCN(Cc2nc(COc3ccccc3)no2)C1 (stereo not given)	none
COc1ccc(NC(=O)CSc2cc(C(=O)c3nccn3C)c3ccccc3n2)cc1	none
CCCN(Cc1nnc(-c2ccccc2Cl)o1)C(=O)c1ccc(C)c(S(=O)(=O)N2CCOCC2)c1	none
CCC(=O)OCc1c(C(F)(F)F)nn(C)c1Sc1ccc(Cl)cc1	Kir21 inh -4.9
CCOc1cc(CNCCCN2CCOCC2)ccc1OCC(=O)NC(C)(C)C	KCNQ1 pot 9
COc1ccc(NC(=S)N(CCN2CCCCC2)Cc2ccco2)cc1	none
CCOC(=O)C1CCCN(C(=O)C(C)Oc2ccc(Cl)cc2Cl)C1 (stereo not given)	Kir21 inh -4.71
Fc1cccc(/C=N/NC(=S)Nc2ccccc2Cl)c1	hERG protect 6.8
CCN1C(=O)/C(=C2\SC(=S)N(NC(=O)c3ccccc3O)C2=O)c2ccccc21	KCNQ1 inh 10
CC1CN(S(=O)(=O)c2ccc(C(=O)OCc3ccc(C#N)cc3)cc2)CC(C)O1 (stereo not given)	none (no result: hERG protect, KCNQ1 inh, Kir21 inh, KCNQ1 pot, KCNK9 inh)
COc1ccc(Cl)cc1C(=O)N(Cc1nc(-c2cccc(C)c2)no1)C(C)C	none
CCn1c(=O)c(C(=O)NNS(=O)(=O)c2ccc(Br)cc2)c(O)c2ccccc21	KCNQ1 inh 6
CCOCCc1c(O)nc(SC)[nH]c1=O	KCNQ1 pot 8
O=C(CSc1nc2cc(Cl)ccc2s1)c1cc2ccccc2o1	KCNQ1 pot 21
COCCNC(=O)c1nn2c(C(F)(F)F)cc(-c3ccccc3)nc2c1Cl	none
CC(=O)Nc1cccc2c1C(=O)N(c1ccccc1OC(C)=O)C2=O	none
Cc1cc(C(=O)NC2CC(C)(C)Cc3c2cnn3-c2ccc(F)cc2)no1 (stereo not given)	none
COC(=O)c1ccc(C(=O)NC(=S)Nc2nc3c(s2)CCCC3)cc1	KCNQ1 pot 23
O=C(Nc1cccc(N2C(=O)C=CC2=O)c1)c1cccs1	Kir21 inh -5.9
CCCCn1c(=O)[nH]c(=O)c2c1nc(-c1ccccc1F)n2Cc1ccccc1OC	none
O=C(CN(Cc1ccccc1)S(=O)(=O)c1ccc(S(=O)(=O)N2CCOCC2)cc1)Nc1ccccc1	none
N#Cc1ccc(Oc2ccc(C#N)c(C#N)c2)cc1C#N	none (no result: hERG protect, KCNQ1 inh, Kir21 inh, KCNQ1 pot, KCNK9 inh)
C=CC[C@H](CC(=O)N(CCO)Cc1ccccc1)C(=O)N[C@H](COC(=O)[C@@H](CC=C)CC(=O)OC(C)(C)C)Cc1c[nH]c2ccccc12	none (no result: hERG protect, KCNQ1 inh, Kir21 inh, KCNQ1 pot, KCNK9 inh)
COc1cc(C(=O)NNC(=O)c2n[nH]c3ccccc23)cc(OC)c1OC	none (no result: hERG protect, KCNQ1 inh, Kir21 inh, KCNQ1 pot, KCNK9 inh)
CCOc1ccc(NC(=O)C(C)NC(=O)c2ccccc2Cl)cc1S(=O)(=O)N1CCCC1 (stereo not given)	none (no result: hERG protect, KCNQ1 inh, Kir21 inh, KCNQ1 pot, KCNK9 inh)
